We go through twelve compounds from ChEMBL document CHEMBL1141679, “Design, synthesis, biochemical, and biological evaluation of nitrogen-containing trifluoro structural modifications of combretastatin A-4” (Bioorg Med Chem Lett, 2008).

The subject of experiment [1] is NCI-H460. Put plainly: Cytotoxicity against human NCI-H460 cells after 48 hrs by SRB assay. Particulars: NCI-H460, 48 h. It is filed as functional. The essentials:
(§1)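 Cells were seeded in culture medium with 5% fetal bovine serum and incubated 24 h, then serial dilutions of compound were added. After 48 h, cells were fixed with trichloroacetic acid and stained with sulforhodamine B, and optical density was read on a plate reader. GI50 is the concentration giving a 50% reduction in net protein increase, calculated from optical density.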

A short description of experiment [2]: Inhibition of calf brain tubulin polymerization. Further details: species or system Bos taurus. The essentials:
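Tubulin was purified from calf brain. Assembly was followed by turbidity at 350 nm. IC50 was obtained by nonlinear regression of the data.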

The test system of experiment [3] is DU-145. Put plainly: Cytotoxicity against human DU145 cells after 48 hrs by SRB assay. It is filed as functional. Particulars: DU-145, 48 h. An outline of the steps:
as §1
(The SRB assay estimates cell density from bound dye.)

In brackets after ≈: the same amount, converted by molar mass. Where only a bound is given, the exact number is not on record here.

For `COc1ccc(/C=C\c2cc(F)c(F)c(F)c2)cc1N`, the GI50 turned out to be 0.11 µg/mL (≈ 0.394 µM) in experiment [1] and 0.072 µg/mL (≈ 0.258 µM) in experiment [3]. It took 2900 nM to reach half-maximal inhibition in experiment [2] (IC50).
On to `COc1ccc(/C=C/c2cc(F)c(F)c(F)c2)cc1N`, for which the GI50 in experiment [1] and in experiment [3] was greater than 5 µg/mL throughout. Further, the IC50 in experiment [2] is greater than 40000 nM.
`COc1ccc(/C=C\c2cc(F)c(F)c(F)c2)cc1O`: the GI50 in experiment [1] turned out to be 0.2 µg/mL (≈ 0.714 µM); in experiment [3] it was 0.04 µg/mL (≈ 0.143 µM). This compound also yielded an IC50 in experiment [2] of 4500 nM.
`COc1ccc(/C=C\c2cc(OC)c(OC)c(OC)c2)cc1O` [COMBRETASTATIN A4]: the GI50 turned out to be 0.0006 µg/mL (≈ 0.0019 µM) in experiment [1] and 0.0008 µg/mL (≈ 0.00253 µM) in experiment [3].
`COc1ccc(/C=C\c2cc(F)c(F)c(F)c2)c(N)c1`: the GI50 was greater than 5 µg/mL in experiment [1] and 4.3 µg/mL (≈ 15.4 µM) in experiment [3].
Take `COc1ccc(/C=C\c2cc(F)c(F)c(F)c2)cc1[N+](=O)[O-]`: the GI50 in experiment [1] and in experiment [3] was greater than 5 µg/mL throughout. The IC50 in experiment [2] is greater than 40000 nM.
Regarding `COc1ccc(/C=C\c2cc(OC)c(OC)c(OC)c2)cc1N`, the values for the GI50 in experiment [1] and in experiment [3] were 0.00068 µg/mL (≈ 0.00216 µM) and 0.00096 µg/mL (≈ 0.00304 µM), respectively. For the same compound, the midpoint of inhibition in experiment [2], the IC50, lay at 2600 nM.
As for `COc1ccc(/C=C/c2cc(F)c(F)c(F)c2)cc1[N+](=O)[O-]`, the GI50 in experiment [1] and in experiment [3] was greater than 5 µg/mL throughout. The IC50 in experiment [2] was greater than 40000 nM.
As to `COc1ccc(/C=C\c2cc(F)c(F)c(F)c2)c([N+](=O)[O-])c1`, the GI50 in experiment [1] and in experiment [3] was greater than 5 µg/mL each time.
Consider `COc1ccc(/C=C/c2cc(F)c(F)c(F)c2)c([N+](=O)[O-])c1`, for which the GI50 in experiment [1] and in experiment [3] was greater than 5 µg/mL in each case.
Take `COc1ccc(/C=C\c2cc(OC)c(OC)c(OC)c2)c(N)c1`: the GI50 in experiment [1] turned out to be 0.0012 µg/mL (≈ 0.00381 µM); in experiment [3], 0.0016 µg/mL (≈ 0.00507 µM). The compound further returned an IC50 in experiment [2] of 1400 nM.
For `COc1ccc(/C=C/c2cc(F)c(F)c(F)c2)c(N)c1`, the GI50 in experiment [1] and in experiment [3] was greater than 5 µg/mL each time.

By GI50 is commonly meant the concentration that inhibits growth by half. The low end stands for more potent growth inhibition, the high end for less potent growth inhibition. As usually defined, the IC50 is the concentration at which inhibition is half-maximal. A lower IC50 goes with inhibition by little substance.
